Experimental data pooled from the literature.
Lines come from different studies, so protocols differ.
Observed: cell growth or viability

`CC(C)C[C@@H](NC(=O)[C@H](C)NC(=O)CNC(=O)[C@@H](NC=O)C(C)C)C(=O)N[C@@H](C)C(=O)N[C@@H](C(=O)N[C@H](C(=O)N[C@@H](C(=O)N[C@@H](Cc1c[nH]c2ccccc12)C(=O)N[C@H](CC(C)C)C(=O)N[C@@H](Cc1ccc2[nH]ccc2c1)C(=O)N[C@H](CC(C)C)C(=O)N[C@@H](Cc1c[nH]c2ccccc12)C(=O)N[C@@H](C(=O)N[C@@H](Cc1c[nH]c2ccccc12)C(=O)NCCO)C(C)C)[C@H](C)O)C(C)C)C(C)C` gave a GI50 of 0.878 µM (MCF7; SRB; 48 h).
With `O=C1CCP(c2ccccc2)CC1` the IC50 was 73.7 µM (SW-620; MTT; 72 h).
With `O=C(NCc1ccc(O)cc1)c1cn(Cc2ccc(F)cc2)c2ccc(Oc3ccccc3)cc2c1=O` the IC50 was > 500 µM (MCF7; MTT; 24 h).
The IC50 of `CC[C@H](C)[C@H](NC(=O)[C@H](CCCCN)NC(=O)[C@H](CCCCN)NC(=O)[C@H](CC(C)C)NC(=O)[C@H](CCCCN)NC(=O)[C@H](CCCCN)NC(=O)[C@H](Cc1ccccc1)NC(=O)[C@H](Cc1ccccc1)NC(=O)[C@H](CCCNC(=N)N)NC(=O)[C@H](CCCNC(=N)N)NC(=O)[C@@H](NC(=O)[C@H](CCCCN)NC(=O)[C@H](CCCNC(=N)N)NC(=O)[C@@H](NC(=O)[C@@H](N)Cc1ccc(O)cc1)[C@@H](C)CC)[C@@H](C)CC)C(=O)N[C@@H](CC(C)C)C(=O)N[C@@H](CCCCN)C(=O)N[C@@H](CCCCN)C(N)=O` is reported as > 20 µM (SAOS-2; resazurin).
For `CC(C)C[C@@H](NC(=O)[C@H](C)NC(=O)CNC(=O)[C@@H](NC=O)C(C)C)C(=O)N[C@@H](C)C(=O)N[C@@H](C(=O)N[C@H](C(=O)N[C@@H](C(=O)N[C@@H](Cc1c[nH]c2ccccc12)C(=O)N[C@H](CC(C)C)C(=O)N[C@@H](Cc1cccc2[nH]ccc12)C(=O)N[C@H](CC(C)C)C(=O)N[C@@H](Cc1c[nH]c2ccccc12)C(=O)N[C@H](CC(C)C)C(=O)N[C@@H](Cc1c[nH]c2ccccc12)C(=O)NCCO)C(C)C)C(C)C)C(C)C`, the GI50 was 0.0684 µM (MCF7; SRB; 48 h).
`O=C(NCc1ccccc1)c1cn(Cc2ccc(C(F)(F)F)cc2)c2ccc(Oc3ccccc3)cc2c1=O` gave an IC50 of 9.4 µM (MCF7; MTT; 24 h).
With `O=C1CCP(=S)(c2ccccc2)CC1` the IC50 was 6.3 µM (SW-620; MTT; 72 h).
With `CC(C)C[C@@H](NC(=O)[C@H](C)NC(=O)CNC(=O)[C@@H](NC=O)C(C)C)C(=O)N[C@@H](C)C(=O)N[C@@H](C(=O)N[C@H](C(=O)N[C@@H](C(=O)N[C@@H](Cc1c[nH]c2ccccc12)C(=O)N[C@H](CC(C)C)C(=O)N[C@@H](Cc1cccc2cc[nH]c12)C(=O)N[C@H](CC(C)C)C(=O)N[C@@H](Cc1c[nH]c2ccccc12)C(=O)N[C@H](CC(C)C)C(=O)N[C@@H](Cc1c[nH]c2ccccc12)C(=O)NCCO)C(C)C)C(C)C)C(C)C` the GI50 was 0.0365 µM (MCF7; SRB; 48 h).
`N.N.[Cl][Pt][Cl]` gave an IC50 of 27.8 µM (MCF7; MTT; 48 h).
With `O=C(Nc1ccc(Cl)cc1)Nc1cccc(-c2cn(Cc3ccc(Br)cc3)nn2)c1` the viability was 86.8% (MCF7; CCK-8; 50 µM; 72 h).
